Test results published in ChEMBL document CHEMBL2163325, “Discovery of phosphoinositide 3-kinases (PI3K) p110β isoform inhibitor 4-[2-hydroxyethyl(1-naphthylmethyl)amino]-6-[(2S)-2-methylmorpholin-4-yl]-1H-pyrimidin-2-one, an effective antithrombotic agent without associated bleeding and insulin resistance” (Bioorg Med Chem Lett, 2012).

How the values were obtained:
[1] = species: Homo sapiens; assay: Selectivity ratio of IC50 for human PI3K p110alpha to IC50 for human PI3K p110beta
[2] = Lipophilicity, log D of the compound at pH 7.4 by HPLC analysis; assay type: physicochemical; conditions: buffer
How it was run: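 LogD measured at pH 7.4 by HPLC.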

[3] = biological target: Phosphatidylinositol 4,5-bisphosphate 3-kinase catalytic subunit beta isoform (Homo sapiens, UniProt P42338); assay: Inhibition of human recombinant His6-tagged PI3K p110beta expressed in baculovirus infected cells using DiC8-PI(4,5)P2 as substrate after 20 mins by AlphaScreen assay
[4] = biological target: Phosphatidylinositol 4,5-bisphosphate 3-kinase catalytic subunit alpha isoform (Homo sapiens, UniProt P42336); assay: Inhibition of human recombinant His6-tagged PI3K p110alpha expressed in baculovirus infected cells using DiC8-PI(4,5)P2 as substrate after 20 mins by AlphaScreen assay
[5] = biological target: Cytochrome P450 2C9 (Homo sapiens, UniProt P11712); assay: Inhibition of CYP2C9; assay type: ADME
[6] = biological target: Cytochrome P450 3A4 (Homo sapiens, UniProt P08684); assay: Inhibition of CYP3A4; assay type: ADME
[7] = Toxicity in human adipocytes assessed as inhibition of insulin-induced glucose uptake; assay type: cell-based, Adipocyte
[8] = test system: Rattus norvegicus; assay: Toxicity in overnight fasted Sprague-Dawley rat assessed as induction of insulin resistance administered as 30 mins infusion; assay type: organism-based; conditions: in vivo, iv, 0.5 h
How it was run: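 Overnight fasted SD rats (N = 6) infused with 4 consecutive escalating doses, each over 30 min. Blood taken at the end of each interval for plasma exposure, glucose and insulin. HOMA index is glucose × insulin, normalized to vehicle controls (N = 4) and pretreatment medians. Mean ± SEM.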

Sequence of Phosphatidylinositol 4,5-bisphosphate 3-kinase catalytic subunit beta isoform (P42338 whole entry, canonical isoform): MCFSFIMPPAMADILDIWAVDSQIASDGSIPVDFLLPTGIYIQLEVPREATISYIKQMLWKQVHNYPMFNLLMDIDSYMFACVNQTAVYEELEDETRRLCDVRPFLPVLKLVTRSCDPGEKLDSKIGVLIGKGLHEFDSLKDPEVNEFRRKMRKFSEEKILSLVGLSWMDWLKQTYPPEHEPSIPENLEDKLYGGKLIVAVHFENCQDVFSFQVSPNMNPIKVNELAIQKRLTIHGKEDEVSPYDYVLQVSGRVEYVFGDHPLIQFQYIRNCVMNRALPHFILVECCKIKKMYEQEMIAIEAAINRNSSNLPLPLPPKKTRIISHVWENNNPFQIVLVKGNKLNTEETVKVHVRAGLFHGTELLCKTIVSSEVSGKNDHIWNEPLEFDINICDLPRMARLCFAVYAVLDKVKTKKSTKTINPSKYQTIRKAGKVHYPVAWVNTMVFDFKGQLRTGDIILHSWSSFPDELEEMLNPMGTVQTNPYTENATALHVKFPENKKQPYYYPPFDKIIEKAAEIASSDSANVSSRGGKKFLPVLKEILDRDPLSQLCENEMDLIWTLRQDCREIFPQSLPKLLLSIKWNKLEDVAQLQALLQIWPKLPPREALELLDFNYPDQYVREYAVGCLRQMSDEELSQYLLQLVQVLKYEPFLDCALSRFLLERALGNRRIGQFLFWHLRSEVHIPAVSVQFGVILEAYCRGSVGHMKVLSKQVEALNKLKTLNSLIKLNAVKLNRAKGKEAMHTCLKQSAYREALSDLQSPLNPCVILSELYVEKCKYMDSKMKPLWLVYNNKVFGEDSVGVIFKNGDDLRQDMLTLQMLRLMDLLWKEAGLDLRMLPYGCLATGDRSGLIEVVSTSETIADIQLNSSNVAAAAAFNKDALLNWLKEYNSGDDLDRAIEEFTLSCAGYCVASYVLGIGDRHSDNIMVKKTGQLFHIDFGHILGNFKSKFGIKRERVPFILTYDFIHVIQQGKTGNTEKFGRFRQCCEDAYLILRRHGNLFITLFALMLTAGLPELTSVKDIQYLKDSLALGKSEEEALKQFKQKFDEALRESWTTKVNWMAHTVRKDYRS
Sequence of Phosphatidylinositol 4,5-bisphosphate 3-kinase catalytic subunit alpha isoform (P42336 whole entry, canonical isoform): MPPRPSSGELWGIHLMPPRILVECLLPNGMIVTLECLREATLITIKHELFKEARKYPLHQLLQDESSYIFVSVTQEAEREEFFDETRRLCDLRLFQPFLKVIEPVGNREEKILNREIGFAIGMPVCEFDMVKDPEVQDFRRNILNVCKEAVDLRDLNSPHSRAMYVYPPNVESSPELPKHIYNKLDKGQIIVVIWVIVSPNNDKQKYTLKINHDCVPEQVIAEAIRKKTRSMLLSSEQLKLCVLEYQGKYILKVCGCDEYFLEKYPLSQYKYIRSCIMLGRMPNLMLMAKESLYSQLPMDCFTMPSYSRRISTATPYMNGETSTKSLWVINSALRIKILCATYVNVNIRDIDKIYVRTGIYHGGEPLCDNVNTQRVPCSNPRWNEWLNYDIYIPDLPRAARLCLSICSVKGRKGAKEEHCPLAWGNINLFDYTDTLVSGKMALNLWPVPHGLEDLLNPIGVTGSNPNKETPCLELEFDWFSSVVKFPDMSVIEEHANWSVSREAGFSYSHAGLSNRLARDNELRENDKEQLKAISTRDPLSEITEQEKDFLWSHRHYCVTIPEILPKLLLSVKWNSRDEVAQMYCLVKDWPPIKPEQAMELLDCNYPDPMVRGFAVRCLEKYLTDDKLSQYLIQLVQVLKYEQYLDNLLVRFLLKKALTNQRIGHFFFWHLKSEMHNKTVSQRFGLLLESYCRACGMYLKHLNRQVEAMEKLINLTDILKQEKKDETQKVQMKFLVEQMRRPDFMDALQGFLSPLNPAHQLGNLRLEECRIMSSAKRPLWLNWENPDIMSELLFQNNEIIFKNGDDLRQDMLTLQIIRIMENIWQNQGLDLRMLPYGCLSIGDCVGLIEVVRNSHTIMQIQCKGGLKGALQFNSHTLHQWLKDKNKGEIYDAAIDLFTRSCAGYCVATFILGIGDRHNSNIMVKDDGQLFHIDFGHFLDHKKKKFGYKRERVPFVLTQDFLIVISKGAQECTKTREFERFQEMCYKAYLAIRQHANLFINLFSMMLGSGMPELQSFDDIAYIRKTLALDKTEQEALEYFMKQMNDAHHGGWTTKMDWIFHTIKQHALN
Sequence of Cytochrome P450 3A4 (P08684 whole entry): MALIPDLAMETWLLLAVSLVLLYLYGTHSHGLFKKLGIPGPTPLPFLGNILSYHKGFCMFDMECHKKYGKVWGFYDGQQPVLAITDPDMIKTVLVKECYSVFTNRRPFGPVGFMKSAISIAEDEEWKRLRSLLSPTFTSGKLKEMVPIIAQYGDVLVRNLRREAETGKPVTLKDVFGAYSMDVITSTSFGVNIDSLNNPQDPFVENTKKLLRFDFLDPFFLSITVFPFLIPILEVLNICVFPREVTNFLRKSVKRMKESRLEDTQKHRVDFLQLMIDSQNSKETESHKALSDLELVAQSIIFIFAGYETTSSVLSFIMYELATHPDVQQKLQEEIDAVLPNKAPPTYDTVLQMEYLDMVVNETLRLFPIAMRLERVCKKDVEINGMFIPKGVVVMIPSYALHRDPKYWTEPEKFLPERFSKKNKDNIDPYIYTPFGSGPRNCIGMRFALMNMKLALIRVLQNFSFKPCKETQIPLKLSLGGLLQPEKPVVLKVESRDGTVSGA
Sequence of Cytochrome P450 2C9 (P11712 whole entry): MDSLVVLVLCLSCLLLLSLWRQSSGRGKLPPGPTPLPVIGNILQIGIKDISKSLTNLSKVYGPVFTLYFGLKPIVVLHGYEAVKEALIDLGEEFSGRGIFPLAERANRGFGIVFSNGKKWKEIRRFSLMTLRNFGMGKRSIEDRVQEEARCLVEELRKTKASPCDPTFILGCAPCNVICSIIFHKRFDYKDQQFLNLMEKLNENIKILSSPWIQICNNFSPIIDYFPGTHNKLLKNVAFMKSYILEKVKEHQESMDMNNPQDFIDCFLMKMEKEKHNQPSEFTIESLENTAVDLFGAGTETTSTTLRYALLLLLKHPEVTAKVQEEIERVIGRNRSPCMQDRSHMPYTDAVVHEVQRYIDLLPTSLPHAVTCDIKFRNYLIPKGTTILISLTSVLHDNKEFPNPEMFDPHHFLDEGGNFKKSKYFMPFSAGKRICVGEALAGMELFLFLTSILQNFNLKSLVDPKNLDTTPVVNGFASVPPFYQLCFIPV

| Ratio IC50 [1] | logD [2] | IC50 [3] | IC50 [4] | IC50 [5] | IC50 [6] | SMILES | IC50 [7] | Activity [8] |
| --- | --- | --- | --- | --- | --- | --- | --- | --- |
| 628 | 2.5 | 0.13 µM | 82.8 µM |  |  | CCN(Cc1cccc2ccccc12)c1cc(N2CCOCC2)nc(=O)[nH]1 |  |  |
| 78 | 2.6 | 0.97 µM | 76 µM |  |  | O=c1nc(N2CCOCC2)cc(N(Cc2cccc3ccccc23)C2CC2)[nH]1 |  |  |
| > 26 | 1.4 | 3.1 µM | > 83.3 µM |  |  | CN(C)CCN(Cc1cccc2ccccc12)c1cc(N2CCOCC2)nc(=O)[nH]1 |  |  |
|  | 1.9 | 1 µM | 349 µM |  |  | C[C@@H]1CN(c2cc(N(CCO)Cc3cccc4ccccc34)[nH]c(=O)n2)CCO1 |  |  |
| 355 | 2.37 | 0.6 µM | 212 µM |  |  | CN(Cc1cccc2ccccc12)c1cc(N2CCOCC2)nc(=O)[nH]1 |  |  |
|  | 2.6 | 0.007 µM | 0.84 µM | 0.4 µM | 0.7 µM | Cc1cc(-c2cc(=O)[nH]c(NCc3cccc4ccccc34)n2)ccn1 |  |  |
|  | 1.6 | 31 µM | 160 µM |  |  | O=c1cc(N2CCC(O)CC2)nc(NCc2cccc3ccccc23)[nH]1 |  |  |
| 373 | 1.8 | 0.2 µM | 73.7 µM |  |  | O=c1nc(N2CCOCC2)cc(N(CCCCO)Cc2cccc3ccccc23)[nH]1 |  |  |
| 808 | 2 | 0.14 µM | 112 µM |  |  | CC(O)CN(Cc1cccc2ccccc12)c1cc(N2CCOCC2)nc(=O)[nH]1 (stereo unspecified) |  |  |
| 524 | 1.75 | 0.1 µM | 51.5 µM |  |  | O=c1nc(N2CCOCC2)cc(N(CCCO)Cc2cccc3ccccc23)[nH]1 |  |  |
| 340 | 1.55 | 0.09 µM | 30.8 µM |  |  | O=c1nc(N2CCOCC2)cc(N(CCO)Cc2cccc3ccccc23)[nH]1 |  |  |
| > 64 | 1.5 | 1.2 µM | > 83.3 µM |  |  | CN(C)CCCN(Cc1cccc2ccccc12)c1cc(N2CCOCC2)nc(=O)[nH]1 |  |  |
| 65 | 2.9 | 0.034 µM | 2.2 µM |  |  | CC1CN(c2cc(=O)[nH]c(NCc3cccc4ccccc34)n2)CCO1 (stereo unspecified) |  |  |
|  | 2.7 | 24 µM | 82.6 µM |  |  | COC1CN(c2cc(=O)[nH]c(NCc3cccc4ccccc34)n2)C1 |  |  |
|  |  |  |  |  |  | Cc1cc([C@@H](C)Nc2ccccc2C(=O)O)c2nc(N3CCOCC3)cc(=O)n2c1 [AZD-6482] | 4.4 µM | Dose-dependent effect |
|  | 1.9 | 11 µM | 62.3 µM |  |  | O=c1cc(-c2cn[nH]c2)nc(NCc2cccc3ccccc23)[nH]1 |  |  |
| 58 | 3 | 0.98 µM | 56.9 µM |  |  | O=c1nc(N2CCOCC2)cc(N(Cc2cccc3ccccc23)CC(O)C(F)(F)F)[nH]1 (stereo unspecified) |  |  |
| 690 | 2.5 | 0.22 µM | 149 µM |  |  | CCC(O)CN(Cc1cccc2ccccc12)c1cc(N2CCOCC2)nc(=O)[nH]1 (stereo unspecified) |  |  |
| 143 | 3.15 | 1.4 µM | 205 µM |  |  | CC(C)(CO)CN(Cc1cccc2ccccc12)c1cc(N2CCOCC2)nc(=O)[nH]1 |  |  |
